WT yeast gro inh – growth inhibition of WT yeast, mitochondrial fusion screen | 2.1% of 190,000 active | mitochondrial fusion phenotypic screen, WT strain | inhibition, % at 10 µM | AID 1362; in the data active = inhibition above about 58%; tested in S. cerevisiae
ROMK mod – modulators of human ROMK potassium channel; P48048; Tet-inducible ROMK, thallium flux fluorescence; actives lie on both sides; B-score at 10 µM; 2% of 130,000 active; AID 1918;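 active = signal ratio slope over the read window, or its plate-corrected B-score, at least 3 SD from the plate mean, either direction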;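 also: B-score of the F/F0 ratio slope over 7 to 12 s after thallium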
Diaphorase inh – diaphorase inhibition or chemical oxidation counter-screen; diaphorase resazurin-to-resorufin fluorescence, NADH, 16 min; bacterial (C. kluyveri) enzyme, not human; inhibition, % at 20 µM; 0.69% of 190,000 active;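 active = primary screen inhibition at 20 µM above a set limit, cut at about 50% in these data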
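System: Bacterial diaphorase enzyme (C. kluyveri) | Incubation: 16-min room-temperature incubation before reading | Benchmarks: No-NADH positive control and DMSO neutral control | Measured by: Resorufin fluorescence 544/590 nm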
Cl transport mod – modulates chloride dependent transport by human KCC2. Q9H2X9. KCC2 cells, thallium flux FluoZin-2 fluorescence. B-score of Tl+ flux slope (higher = more flux/activation; lower = inhibition) at 10 µM. 2.2% of 190,000 active. AID 1456;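 active = thallium flux slope and its plate-corrected score both differing from the plate sample mean at a set confidence after two filtering rounds, in either direction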;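 also: slope of fluorescence scaled to starting intensity during 10 to 20 s after thallium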
Target sequence (Q9H2X9 whole entry, looked up): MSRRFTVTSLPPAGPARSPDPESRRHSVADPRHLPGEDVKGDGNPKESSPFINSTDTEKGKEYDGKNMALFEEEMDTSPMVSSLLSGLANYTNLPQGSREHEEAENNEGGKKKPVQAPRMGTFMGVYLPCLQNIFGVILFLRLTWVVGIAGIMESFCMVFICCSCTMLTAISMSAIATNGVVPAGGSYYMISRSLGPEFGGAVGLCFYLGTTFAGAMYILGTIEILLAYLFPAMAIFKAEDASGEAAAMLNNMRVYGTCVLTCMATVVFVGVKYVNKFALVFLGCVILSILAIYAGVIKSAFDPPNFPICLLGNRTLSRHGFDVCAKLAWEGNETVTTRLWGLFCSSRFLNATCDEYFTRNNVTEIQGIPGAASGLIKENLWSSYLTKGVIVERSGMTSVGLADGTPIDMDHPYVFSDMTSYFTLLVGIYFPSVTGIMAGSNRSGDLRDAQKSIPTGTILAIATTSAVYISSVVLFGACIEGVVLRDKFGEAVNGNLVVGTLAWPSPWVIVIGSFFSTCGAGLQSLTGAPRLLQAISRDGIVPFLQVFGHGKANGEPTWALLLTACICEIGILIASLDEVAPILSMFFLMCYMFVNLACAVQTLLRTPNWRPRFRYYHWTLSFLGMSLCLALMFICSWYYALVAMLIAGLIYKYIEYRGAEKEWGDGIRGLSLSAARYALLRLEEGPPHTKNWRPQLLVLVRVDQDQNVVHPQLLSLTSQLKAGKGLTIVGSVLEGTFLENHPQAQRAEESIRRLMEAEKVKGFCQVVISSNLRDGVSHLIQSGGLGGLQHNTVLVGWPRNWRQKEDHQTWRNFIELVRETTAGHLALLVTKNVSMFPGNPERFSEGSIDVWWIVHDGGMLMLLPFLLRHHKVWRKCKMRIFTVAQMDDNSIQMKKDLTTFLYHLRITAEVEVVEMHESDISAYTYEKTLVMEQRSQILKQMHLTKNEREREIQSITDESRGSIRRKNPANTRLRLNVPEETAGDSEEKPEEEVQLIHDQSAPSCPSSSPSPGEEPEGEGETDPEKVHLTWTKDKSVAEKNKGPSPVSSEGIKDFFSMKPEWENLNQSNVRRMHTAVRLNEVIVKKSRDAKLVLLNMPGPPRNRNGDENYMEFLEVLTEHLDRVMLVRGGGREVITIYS
Diaph act CS – activates diaphorase or chemically reduces, flagging diaphorase assay artifacts; AID 1229; Diaphorase/resazurin coupled assay, resorufin fluorescence, 16 min; hits give high values; 1 = vehicle wells, 0 = NADH-free wells; activation factor at 20 µM; 0.005% of 190,000 active;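 active = diaphorase activity raised at least twofold by the compound at 20 µM; inactive = activation factor below 2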
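Measured by – red resorufin fluorescence at 544/590 nm excitation/emission · Test system – Clostridium kluyveri diaphorase, purified enzyme · Incubation – reaction time 16 min, room temperature · Buffer or medium – 50 mM HEPES pH 7.4 with 4.542 mM MgCl2, 0.005% Tween 20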
Lmaj promast – reduces viability of Leishmania major promastigotes | 9% of 200,000 active | inhibition, % at 10 µM | AID 1063 | resazurin fluorescence viability; in the data active = inhibition above about 50%;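 also: promastigotes grown with compound for 44 hours at 28 °C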
Each line names hits and unclear results; the compound was inactive in the other large screens. This is a sample that favours compounds with a hit; in the whole collection about 12% have one here.

c1ccc(N2OCC3Cn4c(nc5ccccc54)C32)cc1 (centres undefined)	none (no result: WT yeast gro inh, ROMK mod, Diaphorase inh, Diaph act CS, Lmaj promast)
O=c1c2ccccc2nc(COc2ccccc2)n1/N=C/c1cn[nH]c1-c1ccccc1	Lmaj promast 51
CCOC(Cn1c(-c2ccc(OC)cc2)nc2ccccc21)OCC	Lmaj promast 64.5 (no result: Cl transport mod)
Cc1ccccc1-c1nnc(SCc2ccc(F)cc2)o1	WT yeast gro inh 60 (no result: Cl transport mod)
COc1ccc(Nc2cnn(-c3nc4ccccc4s3)c(=O)c2Cl)cc1	Lmaj promast 51
COc1ccc(CC(=O)NC2CCN(CC(=O)Nc3ccc4c(c3)OCCO4)CC2)cc1OC	none (no result: ROMK mod)
COc1ccc(NC(=S)NCCc2ccc(F)cc2)c(OC)c1	none
CCOC(=O)c1cccnc1SCC(=O)N(CC)c1cccc(C)c1	Lmaj promast 91
Cc1cc(C(=O)NCC2CCCO2)n(-c2ccccc2)n1 (centres undefined)	none (no result: ROMK mod, Cl transport mod)
COC(=O)c1ccccc1Sc1ncnc2onc(C)c12	Lmaj promast 57 (no result: Cl transport mod)
O=C(Nc1nc(-c2ccco2)c(-c2ccco2)s1)C1CCC1	Lmaj promast 86
Clc1ccc(Cn2cccc2C2=NCCO2)cc1	none (no result: Cl transport mod)
CC(O)C(=O)NCCOCCOCCNC(=O)C(C)O (centres undefined)	none (no result: ROMK mod)
CCOc1ccc(C(=O)OC2CCN(C)CC2)cc1	Lmaj promast 100.2
CCOC(=O)N1CCN(CC(O)COCc2ccccc2)CC1 (centres undefined)	Lmaj promast 66 (no result: ROMK mod)
CCCCNc1nc(N(C)c2ccccc2)nc(-n2ccnc2)n1	Lmaj promast 98
COc1ccc(-c2nc3ccccc3n2Cc2ccc(C)cc2)cc1	Lmaj promast 82.5
O=C(Cc1ccccc1)NCCc1ccc(Cl)cc1Cl	Lmaj promast 54
C[C@H](NS(=O)(=O)c1ccccc1F)C(=O)OCC(=O)N1CCc2ccccc21	none
CCNc1nc(NCC)n2c(SCC(=O)Nc3ccc(C(F)(F)F)cc3[N+](=O)[O-])nnc2n1	none
O=C(O)c1cccc(-c2ccc(/C=N/NC(=O)C3COc4ccccc4O3)o2)c1 (centres undefined)	none (no result: ROMK mod)
Cc1ccc(-c2nnc(N3CCC(C)CC3)c3ccccc23)cc1C	WT yeast gro inh 82
Cc1ccccc1C(=O)N1CCC(C(N)=O)CC1	none
C=CCNC(=S)NN=C1CCCCCCC1	WT yeast gro inh 60
COC(=O)c1ccc(C)c(NC(=O)CN(c2ccc3c(c2)OCO3)S(C)(=O)=O)c1	none (no result: ROMK mod)
O=C(c1ccccc1)N1CCN(CC(O)COC2CCCCC2)CC1 (centres undefined)	none (no result: ROMK mod)
CC1=CC(=O)N(c2cccc(C(F)(F)F)c2)C1c1ccc(Cl)cc1 (centres undefined)	none (no result: ROMK mod)
COc1cc(C(=O)Nc2nnc(CC(C)C)s2)c([N+](=O)[O-])cc1OC	none
O=C(NCC1(N2CCCCC2)CCCCC1)C1CC(=O)N(c2ccc3c(c2)OCCO3)C1 (centres undefined)	none
O=C(COC(=O)c1ccccc1NC(=O)C1CC1)c1ccc2c(c1)OCCO2	none (no result: ROMK mod)
Cc1cc(C)c(S(=O)(=O)Nc2ccc(-c3cn4ccccc4n3)cc2)c(C)c1	Lmaj promast 61 (no result: ROMK mod)
Cc1ccc(C(OCC(O)CN2CCCCC2CO)c2ccccc2)cc1 (centres undefined)	Lmaj promast 84
Cc1cc(C)c(NC(=S)N2CCC(N(C)CC3CCCO3)CC2)c(C)c1 (centres undefined)	none
Cc1cc(Br)ccc1NC(=O)CNC(=O)CN1C(=O)NC2(CCCCCC2)C1=O	none (no result: ROMK mod, Cl transport mod)
CCn1cc(C(=O)NCc2ccco2)c(=O)c2cc(S(=O)(=O)N3CCc4ccccc4C3)ccc21	Lmaj promast 97 (no result: ROMK mod)
COc1ccc(-c2nn(-c3ccccc3)cc2/C=N/Nc2ccc3ccccc3n2)cc1OC	Lmaj promast 50.5
COc1ccc(/C=C/c2noc(-c3ccccc3O)n2)cc1	none (no result: ROMK mod)
CN1CCc2c(sc3c2C(=O)NC(c2ccc(-c4cccc(Cl)c4)o2)N3)C1 (centres undefined)	Lmaj promast 68 (no result: ROMK mod)
Cc1[nH]n(-c2ccccc2)c(=O)c1C(C[N+](=O)[O-])c1ccc(Br)cc1 (centres undefined)	Lmaj promast 100 (no result: ROMK mod)
CCOP(=O)(OCC)C(Nc1ccccc1)c1ccccc1C(F)(F)F (centres undefined)	none (no result: WT yeast gro inh, Diaphorase inh, Diaph act CS, Lmaj promast)
COc1cccc(/C=C/C(=C2/C(=O)N(c3ccccc3)N=C2C)c2ccc(Br)cc2)c1OC	Lmaj promast 100 (no result: ROMK mod)
COCCn1nnnc1C(c1ccc(OC)c(OC)c1)N1CCN(c2nc3ccccc3s2)CC1 (centres undefined)	Lmaj promast 83.1 (no result: WT yeast gro inh, Cl transport mod)
CCNC(=O)c1ccc(C2SCC(=O)N2CCc2ccccc2)cc1 (centres undefined)	none
CCN(C(=O)c1cc2cccc(OC)c2oc1=O)C1CCCCC1	none
Cn1c(-c2cc(Cl)ccc2O)nc2c1c(=O)[nH]c(=O)n2Cc1ccccc1	Lmaj promast 54
C#C[C@]1(O)CC[C@H]2[C@@H]3CCc4cc(OC)ccc4[C@H]3CC[C@@]21C	none (no result: ROMK mod)

Screening data: PubChem BioAssay, several laboratories
